Test results taken from ChEMBL document CHEMBL4004850, “Rational design of reversible inhibitors for trehalose 6-phosphate phosphatases” (Eur J Med Chem, 2017).

Legend:
[1] = tested on: Mycobacterium tuberculosis; assay: Inhibition of Mycobacterium tuberculosis T6PP using T6P as substrate assessed as fraction of enzyme unbound with compound by measuring ratio of initial velocities of T6P substrate hydrolysis in presence and absence of compound at 1 mM after 5 mins by BioMol green dye based HTS assay
Procedure, shortened: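 Mt-T6PP (5–25 nM, freshly purified) in 25 mM Hepes pH 7.5, 50 mM NaCl, 5 mM MgCl₂, 5% glycerol at 25 °C. T6P at Km. Initial velocity was measured with and without 1 mM inhibitor; released phosphate read as absorbance at 625 nm after 30 min incubation. VI/V is the unbound-enzyme fraction.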

[2] = tested on: Mycobacterium tuberculosis; assay: Inhibition of Mycobacterium tuberculosis T6PP assessed as Vmax for substrate using T6P as substrate by Lineweaver-Burk plot analysis
Procedure, shortened: (§1)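 Continuous phosphate-release assay (EnzChek, MESG/purine nucleoside phosphorylase) at 25 °C. Initial velocities of T6P hydrolysis by T6PP were taken at varied T6P with inhibitor at 0, Ki and 2×Ki. Km and Vmax come from double-reciprocal plots.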

[3] = tested on: Mycobacterium tuberculosis; assay: Inhibition of Mycobacterium tuberculosis T6PP assessed as Km for substrate using T6P as substrate at 1 mM by Lineweaver-Burk plot analysis; procedure, shortened: as §1
[4] = Inhibition of Mycobacterium tuberculosis T6PP using T6P as substrate by Lineweaver-Burk plot analysis; procedure, shortened: as §1

Row | SMILES | Ratio [1] | other results
1 | Nc1ccc(O[C@@H]2O[C@H](COS(=O)(=O)O)[C@@H](O)[C@H](O)[C@H]2O)cc1 | 1 | –
2 | O=S(=O)(O)OC[C@H]1O[C@@H](Oc2ccccc2)[C@H](O)[C@@H](O)[C@@H]1O | 0.94 | –
3 | O=S(=O)(O)OC[C@H]1O[C@H](Oc2ccccc2)[C@H](O)[C@@H](O)[C@@H]1O | 1.17 | –
4 | OC[C@H]1O[C@H](O[C@H]2O[C@H](CO)[C@@H](O)[C@H](O)[C@H]2O)[C@H](O)[C@@H](O)[C@@H]1O [TREHALOSE] | 0.83 | –
5 | CCCCCCCCO[C@@H]1O[C@H](COS(=O)(=O)O)[C@@H](O)[C@H](O)[C@H]1O | 0.83 | –
6 | O=S(=O)(O)OC[C@H]1O[C@@H](Oc2ccc(CO)cc2)[C@H](O)[C@@H](O)[C@@H]1O | 0.85 | –
7 | O=S(=O)(O)OC[C@H]1O[C@@H](Oc2ccc(-c3ccccc3)cc2)[C@H](O)[C@@H](O)[C@@H]1O | 0.58 | Vmax [2]: 0.0271 µM/s; Km [3]: 838 µM; Ki [4]: 1600 µM
8 | CO[C@H]1O[C@H](COS(=O)(=O)O)[C@@H](O)[C@H](O)[C@H]1O | 0.91 | –
9 | O=Cc1ccccc1O[C@@H]1O[C@H](COS(=O)(=O)O)[C@@H](O)[C@H](O)[C@H]1O | 1.17 | –
10 | OC[C@H]1O[C@@H](n2cc(-c3ccccc3)nn2)[C@H](O)[C@@H](O)[C@@H]1O | 0.95 | –
11 | OC[C@H]1O[C@H](Oc2ccccc2)[C@H](O)[C@@H](O)[C@@H]1O | 0.88 | –
12 | CCCCCCCCc1ccc(O[C@@H]2O[C@H](COS(=O)(=O)O)[C@@H](O)[C@H](O)[C@H]2O)cc1 | 0.42 | Ki [4]: > 300 µM
13 | O=S(=O)(O)OC[C@H]1O[C@H](OCc2ccccc2)[C@H](O)[C@@H](O)[C@@H]1O | 0.83 | –
14 | O=Cc1cccc(O[C@@H]2O[C@H](COS(=O)(=O)O)[C@@H](O)[C@H](O)[C@H]2O)c1 | 0.67 | Vmax [2]: 0.247 µM/s; Km [3]: 712 µM; Ki [4]: 1700 µM
15 | COc1cc(C=O)cc(OC)c1O[C@@H]1O[C@H](COS(=O)(=O)O)[C@@H](O)[C@H](O)[C@H]1O | 1.09 | –
16 | OC[C@H]1O[C@@H](Nc2ccccc2)[C@H](O)[C@@H](O)[C@@H]1O | 0.88 | –
17 | O=S(=O)(O)OC[C@H]1O[C@@H](n2cc(-c3ccccc3)nn2)[C@H](O)[C@@H](O)[C@@H]1O | 0.98 | –
18 | OC[C@H]1O[C@@H](Oc2ccccc2)[C@H](O)[C@@H](O)[C@@H]1O | 0.81 | –
19 | CO[C@H]1O[C@H](COS(=O)(=O)O)[C@@H](O)[C@H](OCc2ccccc2)[C@H]1O | 1.16 | –

Row | SMILES | Ratio [1] | other results
20 | O=S(=O)(O)OC[C@H]1O[C@H](O[C@H]2O[C@H](CO)[C@@H](O)[C@H](O)[C@H]2O)[C@H](O)[C@@H](O)[C@@H]1O | 0.43 | Ki [4]: 130 µM
21 | CCCCCCc1ccc(O[C@@H]2O[C@H](COS(=O)(=O)O)[C@@H](O)[C@H](O)[C@H]2O)cc1 | – | Ki [4]: > 400 µM
22 | O=P(O)(O)OC[C@H]1O[C@@H](Oc2ccccc2)[C@H](O)[C@@H](O)[C@@H]1O | 0.94 | –
23 | O=S(=O)(O)OCc1cccc(O[C@@H]2O[C@H](CO)[C@@H](O)[C@H](O)[C@H]2O)c1 | 0.96 | –
24 | O=S(=O)(O)OC[C@H]1O[C@@H](Oc2cccc3ccccc23)[C@H](O)[C@@H](O)[C@@H]1O | 0.85 | –
25 | O=Cc1ccc(O[C@@H]2O[C@H](COS(=O)(=O)O)[C@@H](O)[C@H](O)[C@H]2O)cc1 | 0.87 | –
26 | CCCCCCc1ccc(O[C@H]2O[C@H](COS(=O)(=O)O)[C@@H](O)[C@H](O)[C@H]2O)cc1 | – | Ki [4]: > 400 µM
27 | CC(=O)Nc1ccc(O[C@@H]2O[C@H](COS(=O)(=O)O)[C@@H](O)[C@H](O)[C@H]2O)cc1 | 0.94 | –
28 | O=S(=O)(O)OC[C@H]1O[C@@H](Oc2cccc(CO)c2)[C@H](O)[C@@H](O)[C@@H]1O | 0.69 | –
29 | O=S(=O)(O)OC[C@H]1O[C@@H](Oc2ccccc2CO)[C@H](O)[C@@H](O)[C@@H]1O | 0.89 | –
30 | NS(=O)(=O)OCc1cccc(N[C@@H]2O[C@H](CO)[C@@H](O)[C@H](O)[C@H]2O)c1 | 1.17 | –
31 | O=S(=O)(O)OC[C@H]1O[C@H](O)[C@H](O)[C@@H](O)[C@@H]1O | 0.97 | –
32 | O=S(=O)(O)OC[C@H]1O[C@@H](Oc2ccc(F)c(F)c2)[C@H](O)[C@@H](O)[C@@H]1O | 0.8 | –
33 | CCCCCCCCc1ccc(O[C@H]2O[C@H](COS(=O)(=O)O)[C@@H](O)[C@H](O)[C@H]2O)cc1 | – | Ki [4]: 100 µM
34 | CO[C@H]1O[C@H](COS(=O)(=O)O)[C@@H](O)[C@H](O)[C@H]1OCc1ccccc1 | 1.01 | –
35 | O=[N+]([O-])c1ccc(O[C@@H]2O[C@H](COS(=O)(=O)O)[C@@H](O)[C@H](O)[C@H]2O)cc1 | 1.27 | –
36 | OC[C@H]1O[C@@H](NC(=S)Nc2ccccc2)[C@H](O)[C@@H](O)[C@@H]1O | 1.04 | –
37 | CO[C@H]1O[C@H](COS(=O)(=O)O)[C@@H](OCc2ccccc2)[C@H](O)[C@H]1O | 1.11 | –
